# Source: PubChem BioAssay
# Active and inactive are the calls of the source.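 Rule for the calls, unless noted: active = visually confirmed hit in the image check and inhibition above 20%; inconclusive = visually confirmed hit but inhibition not above 20%; inactive = no visual hit in the image check.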
# What was measured:
# [1] = inhibitors of TNFa-induced NFkB p65 translocation, primary screen, imaging, HUVEC, MLSMR starter and 10KST1 sets (AID 438;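 active = inhibition above 20% together with a positive visual image hit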;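 note: compound added about 3h40 before a 20 min TNFalpha stimulation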;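 for inhibition: signal is the nuclear over cytoplasmic p65 intensity ratio per well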); conditions: HUVEC TNFa-induced p65 nuclear translocation; cell count: measured here: nuclei count (cytotoxicity indicator), at 2.08 µM; inhibition: at 2 µM, stronger effect = higher value, 0% TNFa-plus-vehicle, 100% no-TNFa wells
# [2] = inhibitors of mutant huntingtin aggregation, primary screen, imaging, exon1htt(103Q)mCFP cells, high-content imaging (AID 483;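 active = visual image review flags a hit and inhibition of aggregation exceeds 20%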;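 note: compound exposure lasted 3 days before fixation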;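 for nuclei count: percent of the per-plate median nuclei count of sample wells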); conditions: exon1htt(103Q)mCFP cell line, aggregate imaging, at 2 µM; inhibition of aggregation: stronger effect = higher value; nuclei count: measured here: cell count, toxicity
# [3] = inhibitors of E-selectin induction by TNFa, primary screen, imaging, HUVEC, immunofluorescence, MLSMR starter and 10KST1 sets (AID 487); conditions: HUVEC TNFalpha-induced E-selectin immunofluorescence imaging, at 2 µM; inhibition: stronger effect = higher value; nuclei count: measured here: cell number, toxicity;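 for inhibition: signal is fraction of cell area covered by stained E-selectin grains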;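 for nuclei count: 100% = median nuclei count of all wells on the same plate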
# [4] = biological target: Voltage-gated potassium channel subunit beta-2 (Rattus norvegicus) (UniProt P62483); assay: KvBeta enzyme negative modulators, primary screen, biochemical, NADPH fluorescence (AID 622;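 active = fluorescence slope higher than the sample average by over 3 SD, cut at about -0.22 in these data, passing the limit was not always enough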;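 note: slope of raw intensity against log time taken from 70 to 1610 s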); conditions: recombinant KvBeta, 4-cyanobenzaldehyde reduction, at 10 µM, stronger effect = higher value
# [5] = biological target: Voltage-gated potassium channel subunit beta-2 (Rattus norvegicus) (UniProt P62483); assay: KvBeta positive modulators, primary screen, biochemical, NADPH fluorescence (AID 623;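 active = NADPH fluorescence slope more negative than the mean of all samples by about 3 SD, 99.7% confidence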;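 note: fluorescence intensity change per second fitted from 20 to 320 s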); conditions: Recombinant KvBeta, NADPH fluorescence decrease slope, 10 min; at 10 µM; stronger effect = lower value
# [6] = biological target: Muscarinic acetylcholine receptor M4 (Homo sapiens) (UniProt P08173); assay: compounds altering M4/GIRK thallium flux, either direction, primary screen, M4 allosteric agonist project, cell-based, HEK293 M4/GIRK, BTC-AM (AID 625;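 active = fluorescence slope after compound addition differing from the mean of all tested samples at 99.7% confidence, mostly higher but some lower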;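 note: thallium influx through GIRK channels coupled to M4 in HEK293 cells with BTC-AM dye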); conditions: at 10 µM, actives lie on both sides
# Summary of the method: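 Assay system: HEK293 cells with M4 receptor and GIRK channels / Controls: carbachol and DMSO controls / Schedule: 1 h dye loading, 2 min kinetic read / Technique: kinetic fluorescence with BTC-AM dye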
# [7] = inhibitors of Sendai virus-induced IRF3 signaling, primary screen, TLR/RLR signaling modifier project, cell-based, Sendai virus stimulus, luciferase, 10K MLSCN set (AID 602276;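 active = inhibition at or above 50% at 10 µM; inactive = inhibition below 50%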;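 note: firefly luciferase from ISG56 promoter only with Renilla not read in this screen; 0% = Sendai virus plus DMSO and 100% = medium plus DMSO without virus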); conditions: HEK293 RL24 IRF3 luciferase reporter, at 10 µM, stronger effect = higher value
# [8] = inhibitors of poly I:C-induced TLR3 signaling, primary screen, cell-based, poly I:C stimulus, luciferase, 10K MLSCN set (AID 602277;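 active = inhibition of the reporter signal at or above 50%; inactive = inhibition below 50%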); conditions: HEK293-TLR3 RL24 IRF3 luciferase reporter, at 10 µM, stronger effect = higher value
# Sequence of Voltage-gated potassium channel subunit beta-2 (Rattus norvegicus) (P62483 whole entry, looked up): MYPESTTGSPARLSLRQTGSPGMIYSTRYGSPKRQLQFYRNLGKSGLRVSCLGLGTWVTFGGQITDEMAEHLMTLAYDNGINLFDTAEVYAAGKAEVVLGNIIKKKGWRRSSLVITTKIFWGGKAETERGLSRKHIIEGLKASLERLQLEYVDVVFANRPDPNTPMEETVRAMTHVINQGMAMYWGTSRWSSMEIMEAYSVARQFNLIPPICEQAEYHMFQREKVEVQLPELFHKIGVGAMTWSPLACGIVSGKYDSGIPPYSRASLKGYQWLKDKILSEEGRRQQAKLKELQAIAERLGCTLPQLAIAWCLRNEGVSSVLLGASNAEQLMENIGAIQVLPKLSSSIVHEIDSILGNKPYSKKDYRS
# Sequence of Muscarinic acetylcholine receptor M4 (Homo sapiens) (P08173 whole entry, looked up): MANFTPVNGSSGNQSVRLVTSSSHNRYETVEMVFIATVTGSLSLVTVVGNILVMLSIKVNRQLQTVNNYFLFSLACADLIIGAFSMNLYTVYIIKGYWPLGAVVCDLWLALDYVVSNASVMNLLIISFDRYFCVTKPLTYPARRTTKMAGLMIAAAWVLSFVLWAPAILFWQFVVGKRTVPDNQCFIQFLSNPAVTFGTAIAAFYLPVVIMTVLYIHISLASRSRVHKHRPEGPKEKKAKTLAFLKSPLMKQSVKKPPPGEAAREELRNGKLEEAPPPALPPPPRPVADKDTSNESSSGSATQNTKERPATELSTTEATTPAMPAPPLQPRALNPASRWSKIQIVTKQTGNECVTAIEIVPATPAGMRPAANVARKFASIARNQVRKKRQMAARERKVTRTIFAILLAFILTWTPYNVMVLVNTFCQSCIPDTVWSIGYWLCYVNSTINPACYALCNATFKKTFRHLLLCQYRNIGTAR
SMILES,cell count [1],inhibition [1],inhibition of aggregation [2],nuclei count [2],inhibition [3],nuclei count [3],fluorescence slope [4],NADPH fluorescence slope [5],fluorescence slope [6],inhibition [7],inhibition [8]
COc1ccccc1NC(=O)C1CC(=O)N(c2ccc(F)cc2)C1 (centres undefined),402,4.5% (inactive),13.8% (inactive),101%,-46.4% (inactive),110%,-0.583 (inactive),-9.7e-05 (inactive),0.00373 (inactive),-15.4% (inactive),-26.4% (inactive)
CN(C)c1nc(Nc2ccc(Cl)cc2)nc(OCC#N)n1,387,-23% (inactive),-6.1% (inactive),78.6%,-109% (inactive),128%,-0.574 (inactive),1.7e-05 (inactive),0.00241 (inactive),24.2% (inactive),37.1% (inactive)
CCn1c(SCC(=O)NCc2ccco2)nc2c(c1=O)SC(C)C2 (centres undefined),368,8.3% (inactive),-2.9% (inactive),101%,-14.8% (inactive),115%,-0.4 (inactive),-0.000131 (inactive),0.0058 (inactive),4.07% (inactive),9.1% (inactive)
CC12C(=O)N(CCC(=O)O)C(=O)C1C1C=CC2C1 (centres undefined),666,23.6% (active),3.1% (inactive),99.2%,7.8% (inactive),114%,-0.456 (inactive),-4.5e-05 (inactive),0.00503 (inactive),17.6% (inactive),21.9% (inactive)
c1ccc(-n2nnnc2OCCOc2nnnn2-c2ccccc2)cc1,172,-10.5% (inactive),11.5% (inactive),102%,-5.3% (inactive),83.1%,-0.562 (inactive),-6.2e-05 (inactive),0.00376 (inactive),14.3% (inactive),23.8% (inactive)
CCOC(=O)c1[nH]c(C)c(C(=O)N2CCN(c3ccc(F)cc3)CC2)c1C,755,-2.2% (inactive),-27% (inactive),118%,-175% (inactive),119%,-0.451 (inactive),1.1e-05 (inactive),0.00564 (inactive),1.11% (inactive),8.18% (inactive)
CCOc1ccccc1NS(=O)(=O)c1c(C)noc1C,389,5.5% (inactive),42.8% (inactive),97.1%,-3.1% (inactive),111%,-0.461 (inactive),4.7e-05 (inactive),0.00758 (inactive),0.4% (inactive),24.4% (inactive)
COc1cc(NC(=O)c2ccco2)c(OC)cc1NC(=O)CCC(=O)Nc1cc(C)cc(C)c1,534,-0.3% (inactive),18.3% (inactive),72.2%,26.4% (inactive),68.3%,-0.279 (inactive),6.9e-06 (inactive),0.00626 (inactive),16% (inactive),27.3% (inactive)
Cc1c(C(=O)NCc2cccnc2)sc2ncn(CC(=O)N3CCCCC3C)c(=O)c12 (centres undefined),477,-7% (inactive),-3.4% (inactive),89.7%,-51.3% (inactive),70.3%,-0.555 (inactive),-1.4e-05 (inactive),0.00535 (inactive),18.5% (inactive),23.8% (inactive)
Cc1ccc(C)n1NC(=O)c1ccco1,692,-4.7% (inactive),0% (inactive),94.1%,-19.2% (inactive),109%,-0.567 (inactive),-1.3e-05 (inactive),0.00521 (inactive),9.01% (inactive),14.3% (inactive)
COc1ccccc1NC(=O)N(Cc1ccccc1)c1ccccn1,756,3.2% (inactive),-5.9% (inactive),93.7%,19.9% (inactive),114%,-0.581 (inactive),-7e-05 (inactive),0.00744 (inactive),-7.55% (inactive),-38.8% (inactive)
CCN(CC)c1ccc(NC(=O)c2cncc(Br)c2)cc1,218,0.6% (inactive),28% (inactive),86.8%,-31.6% (inactive),104%,-0.59 (inactive),-6e-05 (inactive),0.00416 (inactive),-32.8% (inactive),-129% (inactive)
COC(=O)c1[nH]c2cc(OC)ccc2c1NC(=O)CCN1CCCCC1,290,10.8% (inactive),-12.7% (inactive),70.3%,-82.1% (inactive),164%,-0.55 (inactive),-5.4e-05 (inactive),0.0032 (inactive),-3.43% (inactive),3.78% (inactive)
CCOC(=O)c1cnc(-n2nc(C)cc2C)nc1Nc1ccc(N(C)C)cc1,603,-15.5% (inactive),30.6% (inactive),84%,-51.8% (inactive),88.2%,-0.574 (inactive),-4.7e-05 (inactive),0.00563 (inactive),4.06% (inactive),4.11% (inactive)
CCOC(=O)N1CCN(C(=O)c2ccc3nc4cc(Cl)ccc4c(=O)n3c2)CC1,726,-8.8% (inactive),-19.4% (inactive),118%,17.6% (inactive),118%,-0.0121 (inactive),2.7e-06 (inactive),0.00404 (inactive),6.58% (inactive),6.7% (inactive)
CC1CCCCN1CCNC(=O)c1ccc2c(=O)n(CCc3ccccc3)c(=O)[nH]c2c1 (centres undefined),105,116% (active),12.7% (inactive),91.2%,-3.9% (inactive),119%,-0.279 (inactive),-3.6e-05 (inactive),0.00585 (inactive),2.66% (inactive),-7.7% (inactive)
CCOc1ccc2nc(SCC#N)c(C#N)cc2c1,430,3.1% (inactive),-3.9% (inactive),14.5%,9.9% (inactive),114%,-0.561 (inactive),-1.4e-05 (inactive),0.00501 (inactive),-56.3% (inactive),-93.9% (inactive)
COc1cc(-c2nc(S(=O)(=O)c3ccccc3)c(N3CCOCC3)o2)cc(OC)c1OC,439,6% (inactive),-5.3% (inactive),108%,-286% (inactive),126%,-0.471 (inactive),-0.000303 (inactive),0.0029 (inactive),14.4% (inactive),15.3% (inactive)
CCCN1CCN(C(=O)c2cn(CC(C)C)c(=O)c3cc(OC)c(OC)cc23)CC1,566,-25.1% (inactive),-3.2% (inactive),113%,-9.9% (inactive),105%,-0.441 (inactive),-4.3e-05 (inactive),0.00598 (inactive),15.6% (inactive),20.6% (inactive)
